The values below come from ChEMBL document CHEMBL4819107, “Substituted N-(4-amino-2-chlorophenyl)-5-chloro-2-hydroxybenzamide analogues potently inhibit respiratory syncytial virus (RSV) replication and RSV infection-associated inflammatory responses” (Bioorg Med Chem, 2021).

Molecules are shown by their SMILES. Active and inactive are the calls of the source. No cut-off for these calls is given here.

For data set [1], the system named is A549. The data set is described as follows: Antiinflammatory activity against in human A549 cells assessed as reduction in RSV-induced IRF3 mRNA expression at 10 uM incubated for 4 hrs by qRT-PCR analysis. In kind it is functional, cell-based.
Data set [2] has as its system Respiratory syncytial virus. Briefly: Antiviral activity against RSV infected in human A549 cells assessed as reduction in viral matrix protein at 10 uM incubated for 15 hrs by Western blot analysis. In kind it is functional, organism-based. Put shortly: (§1)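 A549 cells infected with RSV (MOI 1) and treated with 10 μM compound for 15 h. Viral proteins detected by western blot of lysates using anti-RSV or anti-F antibodies, with β-actin as loading control. Membranes blocked in 5% milk in TBS-Tween 20.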

In data set [3] the target is T1, Nuclear factor NF-kappa-B complex (Homo sapiens) (UniProt Q00653+P19838+Q04206). Briefly: Inhibition of poly I:C-induced NF-kappaB (unknown origin) transfected in human HEK293 cells co-transfected with NF-kappaB-Luc gene incubated for 4 hrs by luciferase reporter gene. In kind it is cell-based. The gist of the method:
(§2)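 HEK-293 cells transiently transfected with IRF-3 or NF-κB luciferase reporter. At 15 h post-transfection, cells transfected with Poly I:C in the presence of compound. Luciferase activity then measured.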

Data set [4] has as its system Respiratory syncytial virus. The data set is described as follows: Antiviral activity against RSV infected in human A549 cells assessed as reduction in viral titer at 7.5 uM incubated for 15 hrs by immunostaining analysis. Type of data set: functional. The gist of the method: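 Dose-response: A549 cells infected with RSV long strain at MOI 1, then treated with a range of compound concentrations for 15 h. Total virus harvested and titred by immunostaining in HEp-2 cells with biotin-conjugated goat anti-RSV antibody. Reduction expressed as log decrease in titer relative to vehicle (DMSO) control.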

The test system of data set [5] is Respiratory syncytial virus. Briefly: Antiviral activity against RSV infected in human A549 cells assessed as reduction in viral titer at 10 uM incubated for 15 hrs by immunostaining analysis. In kind it is functional. The gist of the method:
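RSV long strain (propagated in HEp-2, sucrose-gradient purified) infected A549 cells at MOI 1 for 2 h. Inoculum removed, then compound at 10 μM for 15 h. Progeny virus titred by immunostaining in HEp-2 cells with biotin-conjugated goat anti-RSV antibody. Log reduction = log10 mean titer of vehicle-treated cells minus log10 mean titer with compound.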

For data set [6], the system named is Respiratory syncytial virus. The data set is described as follows: Antiviral activity against RSV infected in human A549 cells assessed as reduction in viral phosphoprotein at 10 uM incubated for 15 hrs by Western blot analysis. In kind it is functional, organism-based. Put shortly: as §1
In data set [7] the target is T1, Nuclear factor NF-kappa-B complex (Homo sapiens). Briefly: Inhibition of NF-kappaB in human A549 cells assessed as reduction in p65 Ser276 phosphorylation at 10 uM measured after 4 hrs by Western blot analysis. Type of data set: cell-based. The gist of the method:
(§3)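 A549 cells infected or mock-infected with RSV (MOI 5), then treated with 10 μM compound for 4 h. Nuclear extracts (or total lysates) prepared, resolved by SDS-PAGE, transferred to PVDF, and probed by western blot. β-actin as loading control.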

The test system of data set [8] is A549. The data set is described as follows: Antiinflammatory activity against in human A549 cells transfected with PRDIII-I-Luc and IRF-3-Luc assessed as reduction in RSV-induced IRF3 activation at 10 uM incubated for 15 hrs by luciferase reporter gene assay. In kind it is functional, cell-based. Put shortly: (§4)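 A549 cells transfected in triplicate with luciferase plasmids, either NF-κB-Luc or IRF-3-site reporters. At 20 h post-transfection, infected with RSV (MOI 1). Virus removed at 2 h, then 10 μM compound added for 15 h. Cells then harvested and lysed for luciferase activity.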

Data set [9] has as its system A549. The data set is described as follows: Antiinflammatory activity against in human A549 cells transfected with NF-kappaB-Luc assessed as reduction in RSV-induced NF-kappaB activation at 10 uM incubated for 15 hrs by luciferase reporter gene assay. Type of data set: functional, cell-based. Put shortly:
as §4

In data set [10] the test system is Respiratory syncytial virus. Briefly: Antiviral activity against RSV infected in human A549 cells assessed as reduction in viral RNA at 10 uM measured upto 24 hrs by qRT-PCR analysis. In kind it is functional, organism-based. Particulars: time hrs <=24. Put shortly:
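A549 cells infected with RSV (MOI 1), then given 10 μM compound. RSV genome copies in cells quantified by RT-qPCR at 6, 15 and 24 h post-treatment. A fusion inhibitor served as a reference control.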

The target in data set [11] is Interferon regulatory factor 3 (Homo sapiens) (UniProt Q14653). The data set is described as follows: Inhibition of IRF3 in RSV-infected human A549 cells assessed as reduction in IRF3 nuclear translocation at 10 uM measured upto 15 hrs by Western blot analysis. Particulars: time hrs <=15.
The target of data set [12] is T1, Nuclear factor NF-kappa-B complex (Homo sapiens). Briefly: Inhibition of NF-kappaB in human A549 cells assessed as reduction in p65 Ser536 phosphorylation at 10 uM measured after 15 hrs by Western blot analysis. Type of data set: cell-based. Put shortly: (§5)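 A549 cells infected or mock-infected with RSV (MOI 1), then treated with 10 μM compound for 15 h. Nuclear extracts prepared and analysed by western blot after SDS-PAGE and PVDF transfer. β-actin as loading control.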

For data set [13], the system named is A549. The data set is described as follows: Cytotoxicity against human A549 cells assessed as reduction in cell viability incubated for 15 hrs by trypan blue assay. To be noted: a549, 15 h.
The target of data set [14] is Interferon regulatory factor 3 (Homo sapiens) (UniProt Q14653). Briefly: Inhibition of IRF3 in RSV-infected human A549 cells assessed as reduction in IRF3 Ser396 phosphorylation at 10 uM measured upto 15 hrs by Western blot analysis. Particulars: time hrs <=15.
Data set [15] addresses T1, Nuclear factor NF-kappa-B complex (Homo sapiens). Briefly: Inhibition of NF-kappaB in human A549 cells assessed as reduction in p65 nuclear translocation at 10 uM measured after 4 hrs by Western blot analysis. Type of data set: cell-based. Put shortly: as §3
Data set [16] has the same target. Briefly: Inhibition of NF-kappaB in human A549 cells assessed as reduction in p65 Ser276 phosphorylation at 10 uM measured after 15 hrs by Western blot analysis. Type of data set: cell-based. The gist of the method: as §5
The target of data set [17] is T2, Interferon regulatory factor 3 (Homo sapiens) (UniProt Q14653).
T2 sequence (whole entry): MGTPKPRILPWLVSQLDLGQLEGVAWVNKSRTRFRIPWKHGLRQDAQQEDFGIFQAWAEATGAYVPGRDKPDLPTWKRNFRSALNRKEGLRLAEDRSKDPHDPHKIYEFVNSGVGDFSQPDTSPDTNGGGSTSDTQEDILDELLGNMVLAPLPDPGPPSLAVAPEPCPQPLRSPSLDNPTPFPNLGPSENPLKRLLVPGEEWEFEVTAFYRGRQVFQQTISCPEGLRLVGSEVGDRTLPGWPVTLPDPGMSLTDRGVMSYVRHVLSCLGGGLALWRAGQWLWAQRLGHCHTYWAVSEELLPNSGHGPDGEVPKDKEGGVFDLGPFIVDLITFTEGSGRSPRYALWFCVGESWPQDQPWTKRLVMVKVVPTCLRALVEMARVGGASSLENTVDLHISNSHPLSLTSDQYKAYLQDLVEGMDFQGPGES
The data set is described as follows: Inhibition of poly I:C-induced IRF3 (unknown origin) transfected in human HEK293 cells co-transfected with IRF3-Luc gene incubated for 4 hrs by luciferase reporter gene. In kind it is cell-based. Put shortly: as §2

Data set [18] deals with Respiratory syncytial virus. Briefly: Antiviral activity against RSV infected in human A549 cells assessed as reduction in viral N protein at 10 uM incubated for 15 hrs by Western blot analysis. In kind it is functional, organism-based. The gist of the method: as §1
The target in data set [19] is T1, Nuclear factor NF-kappa-B complex (Homo sapiens). The data set is described as follows: Inhibition of NF-kappaB in human A549 cells assessed as reduction in p65 nuclear translocation at 10 uM measured after 15 hrs by Western blot analysis. In kind it is cell-based. The gist of the method: as §5
The target is the same in data set [20]. Briefly: Inhibition of NF-kappaB in human A549 cells assessed as reduction in p65 Ser536 phosphorylation at 10 uM measured after 4 hrs by Western blot analysis. In kind it is cell-based. The gist of the method:
as §3

Data set [21] concerns A549. Briefly: Antiinflammatory activity against in human A549 cells assessed as reduction in RSV-induced NF-kappaB mRNA expression at 10 uM incubated for 4 hrs by qRT-PCR analysis. In kind it is functional, cell-based.
Data set [22] relates to A549. The data set is described as follows: Cytotoxicity against human A549 cells assessed as cell death at 10 uM incubated for 15 hrs by LDH assay. Particulars: a549, 15 h. Type of data set: cell-based. The gist of the method:
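A549 cells seeded at 1.5 × 10^4 cells/well. After 24 h, medium replaced with medium containing 10 μM compound and 2% FBS. At 15 h, cell damage read by luminescent LDH release assay. DMSO vehicle control; three biological replicates.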

T1 sequence (P19838 whole entry, looked up): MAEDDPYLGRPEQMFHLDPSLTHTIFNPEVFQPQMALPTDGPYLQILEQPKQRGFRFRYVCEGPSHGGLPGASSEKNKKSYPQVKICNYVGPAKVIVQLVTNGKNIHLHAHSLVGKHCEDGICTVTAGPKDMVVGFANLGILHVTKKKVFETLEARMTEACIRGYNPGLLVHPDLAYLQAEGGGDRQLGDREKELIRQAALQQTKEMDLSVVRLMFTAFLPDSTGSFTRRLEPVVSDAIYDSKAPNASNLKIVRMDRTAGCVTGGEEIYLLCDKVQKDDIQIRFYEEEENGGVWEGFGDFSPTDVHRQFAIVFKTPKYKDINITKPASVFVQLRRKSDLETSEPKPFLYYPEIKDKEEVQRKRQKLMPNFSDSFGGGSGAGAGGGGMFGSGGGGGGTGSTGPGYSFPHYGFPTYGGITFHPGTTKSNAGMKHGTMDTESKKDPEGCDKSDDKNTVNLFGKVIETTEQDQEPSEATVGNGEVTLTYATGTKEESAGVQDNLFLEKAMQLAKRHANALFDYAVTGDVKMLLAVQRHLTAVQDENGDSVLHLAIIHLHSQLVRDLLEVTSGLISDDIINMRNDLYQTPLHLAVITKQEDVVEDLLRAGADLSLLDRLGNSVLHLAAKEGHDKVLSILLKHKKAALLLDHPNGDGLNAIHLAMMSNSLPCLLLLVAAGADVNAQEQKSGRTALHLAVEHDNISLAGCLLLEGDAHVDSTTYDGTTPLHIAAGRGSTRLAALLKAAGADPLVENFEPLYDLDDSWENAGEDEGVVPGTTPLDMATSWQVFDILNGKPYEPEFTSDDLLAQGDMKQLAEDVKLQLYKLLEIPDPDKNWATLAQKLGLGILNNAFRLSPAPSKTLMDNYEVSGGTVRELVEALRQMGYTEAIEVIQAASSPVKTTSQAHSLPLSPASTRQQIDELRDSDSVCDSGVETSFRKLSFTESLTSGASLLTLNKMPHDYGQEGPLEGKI
T1 sequence (Q00653 whole entry, looked up): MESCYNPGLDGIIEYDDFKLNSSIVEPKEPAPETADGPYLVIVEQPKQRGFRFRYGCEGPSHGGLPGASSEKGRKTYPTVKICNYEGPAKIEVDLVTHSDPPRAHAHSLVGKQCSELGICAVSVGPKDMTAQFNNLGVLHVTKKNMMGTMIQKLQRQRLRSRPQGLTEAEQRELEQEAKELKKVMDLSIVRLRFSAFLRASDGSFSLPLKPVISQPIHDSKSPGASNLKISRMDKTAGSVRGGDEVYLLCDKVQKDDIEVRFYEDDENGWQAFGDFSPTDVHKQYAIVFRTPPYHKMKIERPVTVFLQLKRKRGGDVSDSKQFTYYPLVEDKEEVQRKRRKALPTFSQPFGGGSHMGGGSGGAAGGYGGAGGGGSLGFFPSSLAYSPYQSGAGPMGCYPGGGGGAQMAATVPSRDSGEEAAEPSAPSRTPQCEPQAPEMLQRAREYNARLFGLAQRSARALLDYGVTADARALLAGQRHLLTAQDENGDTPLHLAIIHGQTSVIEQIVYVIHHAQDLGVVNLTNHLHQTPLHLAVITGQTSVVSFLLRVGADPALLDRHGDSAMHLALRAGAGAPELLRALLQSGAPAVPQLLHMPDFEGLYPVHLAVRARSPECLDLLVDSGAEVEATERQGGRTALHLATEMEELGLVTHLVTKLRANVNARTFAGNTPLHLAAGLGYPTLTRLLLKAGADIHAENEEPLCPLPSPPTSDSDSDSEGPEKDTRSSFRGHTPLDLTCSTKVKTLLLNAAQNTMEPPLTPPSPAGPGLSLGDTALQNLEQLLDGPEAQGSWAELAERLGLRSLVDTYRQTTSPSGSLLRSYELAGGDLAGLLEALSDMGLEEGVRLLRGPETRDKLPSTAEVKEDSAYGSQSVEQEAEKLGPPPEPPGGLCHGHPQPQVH
T1 sequence (Q04206 whole entry, looked up): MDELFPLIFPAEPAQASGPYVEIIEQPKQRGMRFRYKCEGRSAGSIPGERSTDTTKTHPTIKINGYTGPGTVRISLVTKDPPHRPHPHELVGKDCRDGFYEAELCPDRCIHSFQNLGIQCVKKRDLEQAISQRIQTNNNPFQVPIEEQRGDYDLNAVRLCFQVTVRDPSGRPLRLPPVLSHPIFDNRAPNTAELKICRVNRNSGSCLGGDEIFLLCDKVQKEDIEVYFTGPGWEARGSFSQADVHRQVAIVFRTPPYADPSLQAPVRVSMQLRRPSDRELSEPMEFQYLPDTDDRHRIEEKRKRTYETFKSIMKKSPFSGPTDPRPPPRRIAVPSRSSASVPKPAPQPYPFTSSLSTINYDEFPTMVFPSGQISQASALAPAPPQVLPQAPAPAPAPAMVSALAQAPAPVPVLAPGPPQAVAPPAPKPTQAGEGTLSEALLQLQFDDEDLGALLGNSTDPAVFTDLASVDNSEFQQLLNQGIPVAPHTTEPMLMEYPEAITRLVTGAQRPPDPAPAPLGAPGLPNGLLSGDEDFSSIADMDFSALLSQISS

`O=C(Nc1ccc(NCc2ccco2)cc1Cl)c1cc(Cl)ccc1O`: the inhibition result (with A549 [1]; in data set [2]; in [3]; in data set [6]; in the data set on A549 [8]; with A549 [9]) was “Active” throughout. Besides, the inhibition entry in data set [10], in data set [11], in [12], in data set [14], in data set [15] and in data set [16] was “Active” throughout. The inhibition result (in [17]; in data set [18]; in data set [19]; in data set [20]; in the data set on A549 [21]) was “Active” each time. In addition, the “log(activity)” value turned out to be 1.22 in data set [4] and 2.13 in [5]. For the same compound, the inhibition result in data set [7] was “inactive”. Besides, the CC50 with A549 [13] turned out to be 76.3 µM.

Regarding `O=C(Nc1ccc([N+](=O)[O-])cc1Cl)c1cc(Cl)ccc1O` [NICLOSAMIDE], in data set [5], the “log(activity)” value is on record as 1.47. For the same compound, in the data set on A549 [22], the Activity came out at 24%.
